# In ChEMBL document CHEMBL1127852, “Synthesis and antibacterial activity of thiazolopyrazine-incorporated tetracyclic quinolone antibacterial agents. 2” (1994):
# Experiments:
# Format in all cases: functional
# Staphylococcus aureus [1] = assay: Compound was tested for its minimal inhibitory constant against Gram-positive microorganism Staphylococcus aureus IID 803 (Sa(I))
# Summary of the method: (§1)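 Serial 2-fold agar dilution on Sensitivity Test agar, inoculum approximately 10^6 CFU/mL, incubated 37 °C for 18 h. MIC taken as lowest concentration preventing visible growth. Values are means of duplicate or triplicate experiments.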
# Enterococcus faecalis = assay: Compound was tested for its minimal inhibitory constant against Gram-positive microorganism Enterococcus faecalis IID682 (Ef); summary of the method: as §1
# Escherichia coli [2] = assay: Compound was tested for its minimal inhibitory constant against Gram-negative microorganism Escherichia coli NIHJ JC-2 (Ec(N)); summary of the method: as §1
# Pseudomonas aeruginosa [3] = assay: Compound was tested for its minimal inhibitory constant against Gram-negative microorganism Pseudomonas aeruginosa IFO 3445 (Pa(I)); summary of the method: as §1
# Micrococcus luteus = assay: Compound was tested for its minimal inhibitory constant against Gram-positive microorganism Micrococcus luteus ATCC 9341 (MI); summary of the method: as §1
# Mus musculus [4] = assay: Compound was tested for Therapeutic effects on systemic infections on mice by peroral administration; conditions: po
# Summary of the method: (§2)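 Mouse protection against S. aureus IID 803: groups of five male ddY mice (25–28 g) infected i.p. with 0.5 mL bacterial dilution at 100 or 200 times the 50% lethal dose; compound suspended in 1% aqueous gum arabic, given orally 1 h postinfection. Survival scored after 1 week; ED50 with 95% confidence limits by Weil method.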
# Staphylococcus aureus [5] = assay: Compound was tested for its minimal inhibitory constant against Gram-positive microorganism Staphylococcus aureus FDA 209P JC-1 (Sa(F)); summary of the method: as §1
# Escherichia coli [6] = assay: Compound was tested for its minimal inhibitory constant against Gram-negative microorganism Escherichia coli KC-14 (Ec(K)); summary of the method: as §1
# Pseudomonas aeruginosa [7] = assay: Compound was tested for its minimal inhibitory constant against Gram-negative microorganism Pseudomonas aeruginosa E-2 (Pa(E)); summary of the method: as §1
# [8] = test system: Staphylococcus epidermidis; assay: Compound was tested for its minimal inhibitory constant against Gram-positive microorganism Staphylococcus epidermidis IAM 1296 (Se); summary of the method: as §1
# Klebsiella pneumoniae = assay: Compound was tested for its minimal inhibitory constant against Gram-negative microorganism Klebsiella pneumoniae B54 (Kp); summary of the method: as §1
# Staphylococcus aureus [9] = assay: Tested for in vitro for antibacterial activity against 16 clinical isolated of methicillin-resistant Staphylococcus aureus
# Summary of the method: (§3)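 Serial 2-fold agar dilution in Sensitivity Test agar, following the standard method. Clinical MRSA isolates collected in Japan in 1988 and 1989. Inoculum about 10^6 CFU/mL. Plates incubated at 37 °C for 18 h. MIC taken as the lowest concentration that prevented visible growth.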
# Mus musculus [10] = assay: Compound was tested for oral efficacy on systemic infections on mice by peroral administration; summary of the method: as §2
# Staphylococcus aureus [11] = assay: Tested for in vitro for antibacterial activity against 16 clinical isolated of methicillin-resistant Staphylococcus aureus, range of Minimal inhibitory activity value for isolates; summary of the method: as §3
SMILES,MIC (Staphylococcus aureus [1]),MIC (Enterococcus faecalis),MIC (Escherichia coli [2]),MIC (Pseudomonas aeruginosa [3]),MIC (Micrococcus luteus),ED50 (Mus musculus [4]),MIC (Staphylococcus aureus [5]),MIC (Escherichia coli [6]),MIC (Pseudomonas aeruginosa [7]),MIC [8],MIC (Klebsiella pneumoniae),MIC50 (Staphylococcus aureus [9]),MIC90 (Staphylococcus aureus [9]),ED50 (Mus musculus [10]),MIC (Staphylococcus aureus [11]),MIC (Staphylococcus aureus [9])
COC[C@H]1CN(c2c(F)cc3c(=O)c(C(=O)O)c4scc5n4c3c2N(C)C5)CCO1,0.006 µg/mL,0.2 µg/mL,0.39 µg/mL,3.13 µg/mL,0.2 µg/mL,1.25 mg/kg,0.025 µg/mL,0.39 µg/mL,3.13 µg/mL,0.025 µg/mL,0.39 µg/mL,–,–,–,–,–
COC[C@@H]1CN(c2c(F)cc3c(=O)c(C(=O)O)c4scc5n4c3c2N(C)C5)CCO1,0.0125 µg/mL,0.2 µg/mL,0.2 µg/mL,3.13 µg/mL,0.2 µg/mL,0.82 mg/kg,0.025 µg/mL,0.39 µg/mL,3.13 µg/mL,0.05 µg/mL,0.78 µg/mL,–,–,–,–,–
CN1Cc2csc3c(C(=O)O)c(=O)c4cc(F)c(N5CCOC(CO)C5)c1c4n23 (configuration not stated),0.006 µg/mL,0.1 µg/mL,0.1 µg/mL,1.56 µg/mL,0.2 µg/mL,–,0.0125 µg/mL,0.1 µg/mL,1.56 µg/mL,0.05 µg/mL,0.39 µg/mL,0.39 µg/mL,0.78 µg/mL,5.1 mg/kg,≤ 0.006 µg/mL,–
CC1CN(c2c(F)cc3c(=O)c(C(=O)O)c4scc5n4c3c2N(C)C5)CCO1 (configuration not stated),0.006 µg/mL,0.05 µg/mL,0.1 µg/mL,0.78 µg/mL,0.1 µg/mL,–,0.0125 µg/mL,0.1 µg/mL,0.78 µg/mL,0.0125 µg/mL,0.39 µg/mL,0.1 µg/mL,0.2 µg/mL,3.5 mg/kg,≤ 0.006 µg/mL,–
CNCC1CN(c2c(F)cc3c(=O)c(C(=O)O)c4scc5n4c3c2N(C)C5)CCO1 (configuration not stated),0.05 µg/mL,0.2 µg/mL,0.2 µg/mL,3.13 µg/mL,0.78 µg/mL,–,0.025 µg/mL,0.2 µg/mL,3.13 µg/mL,0.1 µg/mL,1.56 µg/mL,–,–,–,–,–
CN(C)CC1CN(c2c(F)cc3c(=O)c(C(=O)O)c4scc5n4c3c2N(C)C5)CCO1 (configuration not stated),0.025 µg/mL,0.1 µg/mL,0.39 µg/mL,6.25 µg/mL,0.2 µg/mL,–,0.025 µg/mL,0.2 µg/mL,6.25 µg/mL,0.05 µg/mL,0.39 µg/mL,–,–,4.8 mg/kg,–,–
CN1Cc2csc3c(C(=O)O)c(=O)c4cc(F)c(N5CCOC(CCl)C5)c1c4n23 (configuration not stated),0.006 µg/mL,0.05 µg/mL,0.2 µg/mL,1.56 µg/mL,0.05 µg/mL,–,0.0125 µg/mL,0.2 µg/mL,1.56 µg/mL,0.0125 µg/mL,0.39 µg/mL,0.1 µg/mL,0.2 µg/mL,–,< 0.006 µg/mL,–
CCC1CN(c2c(F)cc3c(=O)c(C(=O)O)c4scc5n4c3c2N(C)C5)CCO1 (configuration not stated),0.025 µg/mL,0.1 µg/mL,0.39 µg/mL,3.13 µg/mL,0.2 µg/mL,–,0.025 µg/mL,0.39 µg/mL,1.56 µg/mL,0.05 µg/mL,0.39 µg/mL,–,–,> 12 mg/kg,–,–
CC1CN(c2c(F)cc3c(=O)c(C(=O)O)c4scc5n4c3c2N(C)C5)CC(C)O1 (configuration not stated),0.0125 µg/mL,0.2 µg/mL,0.39 µg/mL,3.13 µg/mL,0.2 µg/mL,–,0.0125 µg/mL,0.39 µg/mL,3.13 µg/mL,0.1 µg/mL,0.78 µg/mL,–,–,> 12 mg/kg,–,–
COCC1CN(c2c(F)cc3c(=O)c(C(=O)O)c4scc5n4c3c2N(C)C5)CCO1 (configuration not stated),0.0125 µg/mL,0.2 µg/mL,0.2 µg/mL,3.13 µg/mL,0.2 µg/mL,1.09 mg/kg,0.025 µg/mL,0.39 µg/mL,3.13 µg/mL,0.05 µg/mL,0.78 µg/mL,0.39 µg/mL,0.78 µg/mL,1.7 mg/kg,≤ 0.006 µg/mL,–
CN1Cc2csc3c(C(=O)O)c(=O)c4cc(F)c(N5CCOC(CF)C5)c1c4n23 (configuration not stated),0.006 µg/mL,0.05 µg/mL,0.1 µg/mL,0.78 µg/mL,0.1 µg/mL,–,0.0125 µg/mL,0.1 µg/mL,0.78 µg/mL,0.025 µg/mL,0.2 µg/mL,0.2 µg/mL,0.2 µg/mL,1.9 mg/kg,–,≤ 0.006 µg/mL
CN1Cc2csc3c(C(=O)O)c(=O)c4cc(F)c(N5CCOCC5)c1c4n23,0.006 µg/mL,0.05 µg/mL,0.1 µg/mL,0.39 µg/mL,0.1 µg/mL,–,0.006 µg/mL,0.1 µg/mL,0.39 µg/mL,0.025 µg/mL,0.05 µg/mL,0.2 µg/mL,0.2 µg/mL,> 12 mg/kg,–,< 0.006 µg/mL
CC1COc2c(N3CCN(C)CC3)c(F)cc3c(=O)c(C(=O)O)cn1c23 (configuration not stated) [OFLOXACIN],–,1.56 µg/mL,–,–,–,14.6 mg/kg,–,0.1 µg/mL,1.56 µg/mL,–,0.1 µg/mL,6.25 µg/mL,50 µg/mL,11.4 mg/kg,–,–
